Experimental data published in ChEMBL document CHEMBL1145439, “Fluorine-18-labeled benzamide analogues for imaging the sigma2 receptor status of solid tumors with positron emission tomography” (J Med Chem, 2007).

Tests used:
Muscle tissue [1] = assay: Biodistribution in muscle of mouse EMT6 tumor bearing BALB/c mouse at 10 to 20 uCi after 120 mins; assay type: ADME, organism-based; settings: in vivo, 2 h
Outline: (§1)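 EMT-6 cells (5×10^5 in 100 µL PBS) implanted s.c. in scapular region of female Balb/c mice (~2 months, 17-22 g); studied 7-10 days later at ~0.2 cm3 tumor. 18F tracer 10-20 µCi in 100-150 µL saline via tail vein; ≥4 mice per time point; tissue removed at sacrifice, weighed, gamma-counted; %ID/g calculated.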

[2] = Tumor to fat ratio of the drug in mouse EMT6 tumor bearing BALB/c mouse at 10 to 20 uCi after 2 hrs; assay type: ADME
Outline: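 Tumor-bearing female Balb/c mice (EMT-6 s.c. allograft, ~0.2 cm3) given 10-20 µCi 18F tracer in saline i.v. via tail vein; ≥4 per group; killed 120 min later. Tissues weighed and gamma-counted; ratio = tumor %ID/g divided by that organ's %ID/g.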

Liver [3] = assay: Biodistribution in liver of mouse EMT6 tumor bearing BALB/c mouse at 10 to 20 uCi after 5 mins; assay type: ADME, organism-based; settings: in vivo; outline: as §1
Brain [4] = assay: Biodistribution in brain of EMT6 tumor bearing BALB/c mouse at 10 to 20 uCi after 60 mins; assay type: ADME, organism-based; settings: in vivo, 1 h; outline: as §1
Adipose tissue [5] = assay: Biodistribution in fat of mouse EMT6 tumor bearing BALB/c mouse at 10 to 20 uCi after 120 mins; assay type: ADME, organism-based; settings: in vivo, 2 h; outline: as §1
Lung [6] = assay: Biodistribution in lung of mouse EMT6 tumor bearing BALB/c mouse at 10 to 20 uCi after 30 mins; assay type: ADME, organism-based; settings: in vivo, 0.5 h; outline: as §1
EMT6 [7] = assay: Biodistribution in tumor of mouse EMT6 tumor bearing BALB/c mouse at 10 to 20 uCi after 60 mins; assay type: ADME, organism-based; settings: emt6, 1 h; outline: as §1
Muscle tissue [8] = assay: Biodistribution in muscle of mouse EMT6 tumor bearing BALB/c mouse at 10 to 20 uCi after 30 mins; assay type: ADME, organism-based; settings: in vivo, 0.5 h; outline: as §1
Kidney [9] = assay: Biodistribution in kidney of mouse EMT6 tumor bearing BALB/c mouse at 10 to 20 uCi after 30 mins; assay type: ADME, organism-based; settings: in vivo, 0.5 h; outline: as §1
Bone [10] = assay: Biodistribution in bone of mouse EMT6 tumor bearing BALB/c mouse at 10 to 20 uCi after 5 mins; assay type: ADME, organism-based, Bone element; settings: in vivo; outline: as §1
Heart [11] = assay: Biodistribution in heart of mouse EMT6 tumor bearing BALB/c mouse at 10 to 20 uCi after 30 mins; assay type: ADME, organism-based; settings: in vivo, 0.5 h; outline: as §1
[12] = Decrease in tumor to muscle ratio of the drug in mouse EMT6 tumor bearing BALB/c mouse after 1 hr in presence of YUN-143; assay type: ADME; design: scale not given: the % may be the effect or the level left
Outline: (§2)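 Blocking: 18F tracer coinjected i.v. with 1 mg/kg cold YUN-143 (σ1/σ2 ligand) into EMT-6 tumor-bearing female Balb/c mice; sacrificed at 60 min; tumor/muscle and tumor/fat ratios from %ID/g of gamma-counted tissues.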

Lung [13] = assay: Biodistribution in lung of mouse EMT6 tumor bearing BALB/c mouse at 10 to 20 uCi after 120 mins; assay type: ADME, organism-based; settings: in vivo, 2 h; outline: as §1
Heart [14] = assay: Biodistribution in heart of EMT6 tumor bearing BALB/c mouse at 10 to 20 uCi after 120 mins; assay type: ADME, organism-based; settings: in vivo, 2 h; outline: as §1
Blood [15] = assay: Biodistribution in blood of mouse EMT6 tumor bearing BALB/c mouse at 10 to 20 uCi after 30 mins; assay type: ADME, organism-based; settings: in vivo, 0.5 h; outline: as §1
Adipose tissue [16] = assay: Biodistribution in fat of mouse EMT6 tumor bearing BALB/c mouse at 10 to 20 uCi after 60 mins; assay type: ADME, organism-based; settings: in vivo, 1 h; outline: as §1
Blood [17] = assay: Biodistribution in blood of mouse EMT6 tumor bearing BALB/c mouse at 10 to 20 uCi after 60 mins; assay type: ADME, organism-based; settings: in vivo, 1 h; outline: as §1
Adipose tissue [18] = assay: Biodistribution in fat of mouse EMT6 tumor bearing BALB/c mouse at 10 to 20 uCi after 5 mins; assay type: ADME, organism-based; settings: in vivo; outline: as §1
Lung [19] = assay: Biodistribution in lung of mouse EMT6 tumor bearing BALB/c mouse at 10 to 20 uCi after 5 mins; assay type: ADME, organism-based; settings: in vivo; outline: as §1
Brain [20] = assay: Biodistribution in brain of EMT6 tumor bearing BALB/c mouse at 10 to 20 uCi after 5 mins; assay type: ADME, organism-based; settings: in vivo; outline: as §1
Liver [21] = assay: Biodistribution in liver of mouse EMT6 tumor bearing BALB/c mouse at 10 to 20 uCi after 30 mins; assay type: ADME, organism-based; settings: in vivo, 0.5 h; outline: as §1
EMT6 [22] = assay: Biodistribution in tumor of EMT6 tumor bearing BALB/c mouse 10 to 20 uCi after 30 mins; assay type: ADME, organism-based; settings: emt6, 0.5 h; outline: as §1
Muscle tissue [23] = assay: Biodistribution in muscle of mouse EMT6 tumor bearing BALB/c mouse at 10 to 20 uCi after 60 mins; assay type: ADME, organism-based; settings: in vivo, 1 h; outline: as §1
Kidney [24] = assay: Biodistribution in kidney of mouse EMT6 tumor bearing BALB/c mouse at 10 to 20 uCi after 60 mins; assay type: ADME, organism-based; settings: in vivo, 1 h; outline: as §1
EMT6 [25] = assay: Biodistribution in tumor of mouse EMT6 tumor bearing BALB/c mouse at 10 to 20 uCi after 5 mins; assay type: ADME, organism-based; settings: emt6, 5 min; outline: as §1
Adipose tissue [26] = assay: Biodistribution in fat of mouse EMT6 tumor bearing BALB/c mouse at 10 to 20 uCi after 30 mins; assay type: ADME, organism-based; settings: in vivo, 0.5 h; outline: as §1
Liver [27] = assay: Biodistribution in liver of mouse EMT6 tumor bearing BALB/c mouse at 10 to 20 uCi after 120 mins; assay type: ADME, organism-based; settings: in vivo, 2 h; outline: as §1
Blood [28] = assay: Biodistribution in blood of mouse EMT6 tumor bearing BALB/c mouse at 10 to 20 uCi after 5 mins; assay type: ADME, organism-based; settings: in vivo; outline: as §1
Bone [29] = assay: Biodistribution in bone of mouse EMT6 tumor bearing BALB/c mouse at 10 to 20 uCi after 60 mins; assay type: ADME, organism-based, Bone element; settings: in vivo, 1 h; outline: as §1
EMT6 [30] = assay: Biodistribution in tumor of mouse EMT6 tumor bearing BALB/c mouse at 10 to 20 uCi after 120 mins; assay type: ADME, organism-based; settings: emt6, 2 h; outline: as §1
Lung [31] = assay: Biodistribution in lung of mouse EMT6 tumor bearing BALB/c mouse at 10 to 20 uCi after 60 mins; assay type: ADME, organism-based; settings: in vivo, 1 h; outline: as §1
Heart [32] = assay: Biodistribution in heart of mouse EMT6 tumor bearing BALB/c mouse at 10 to 20 uCi after 60 mins; assay type: ADME, organism-based; settings: in vivo, 1 h; outline: as §1
Blood [33] = assay: Biodistribution in blood of mouse EMT6 tumor bearing BALB/c mouse at 10 to 20 uCi after 120 mins; assay type: ADME, organism-based; settings: in vivo, 2 h; outline: as §1
Kidney [34] = assay: Biodistribution in kidney of mouse EMT6 tumor bearing BALB/c mouse at 10 to 20 uCi after 120 mins; assay type: ADME, organism-based; settings: in vivo, 2 h; outline: as §1
Heart [35] = assay: Biodistribution in heart of mouse EMT6 tumor bearing BALB/c mouse at 10 to 20 uCi after 5 mins; assay type: ADME, organism-based; settings: in vivo; outline: as §1
Liver [36] = assay: Biodistribution in liver of mouse EMT6 tumor bearing BALB/c mouse at 10 to 20 uCi after 60 mins; assay type: ADME, organism-based; settings: in vivo, 1 h; outline: as §1
Bone [37] = assay: Biodistribution in bone of mouse EMT6 tumor bearing BALB/c mouse at 10 to 20 uCi after 30 mins; assay type: ADME, organism-based, Bone element; settings: in vivo, 0.5 h; outline: as §1
Kidney [38] = assay: Biodistribution in kidney of mouse EMT6 tumor bearing BALB/c mouse at 10 to 20 uCi after 5 mins; assay type: ADME, organism-based; settings: in vivo; outline: as §1
Muscle tissue [39] = assay: Biodistribution in muscle of EMT6 tumor bearing BALB/c mouse at 10 to 20 uCi after 5 mins; assay type: ADME, organism-based; settings: in vivo; outline: as §1
Brain [40] = assay: Biodistribution in brain of mouse EMT6 tumor bearing BALB/c mouse at 10 to 20 uCi after 120 mins; assay type: ADME, organism-based; settings: in vivo, 2 h; outline: as §1
[41] = Decrease in tumor to fat ratio of the drug in mouse EMT6 tumor bearing BALB/c mouse after 1 hr in presence of YUN-143; assay type: ADME; design: scale not given: the % may be the effect or the level left; outline: as §2
Bone [42] = assay: Biodistribution in bone of mouse EMT6 tumor bearing BALB/c mouse at 10 to 20 uCi after 120 mins; assay type: ADME, organism-based, Bone element; settings: in vivo, 2 h; outline: as §1
Brain [43] = assay: Biodistribution in brain of EMT6 tumor bearing BALB/c mouse at 10 to 20 uCi after 30 mins; assay type: ADME, organism-based; settings: in vivo, 0.5 h; outline: as §1

- Drug uptake (Muscle tissue [1]): 0.24 % ID/g
- Ratio [2]: 8
- Drug uptake (Liver [3]): 23.33 % ID/g
- Drug uptake (Brain [4]): 0.18 % ID/g
- Drug uptake (Adipose tissue [5]): 0.08 % ID/g
- Drug uptake (Lung [6]): 2.36 % ID/g
- Drug uptake (EMT6 [7]): 1.14 % ID/g
- Drug uptake (Muscle tissue [8]): 0.7 % ID/g
- Drug uptake (Kidney [9]): 6.86 % ID/g
- Drug uptake (Bone [10]): 2.49 % ID/g
- Drug uptake (Heart [11]): 1.15 % ID/g
- Activity [12]: 50%
- Drug uptake (Lung [13]): 0.43 % ID/g
- Drug uptake (Heart [14]): 0.27 % ID/g
- Drug uptake (Blood [15]): 1.16 % ID/g
- Drug uptake (Adipose tissue [16]): 0.22 % ID/g
- Drug uptake (Blood [17]): 0.56 % ID/g
- Drug uptake (Adipose tissue [18]): 1.95 % ID/g
- Drug uptake (Lung [19]): 10.26 % ID/g
- Drug uptake (Brain [20]): 0.76 % ID/g
- Drug uptake (Liver [21]): 10.51 % ID/g
- Drug uptake (EMT6 [22]): 2.54 % ID/g
- Drug uptake (Muscle tissue [23]): 0.34 % ID/g
- Drug uptake (Kidney [24]): 2.51 % ID/g
- Drug uptake (EMT6 [25]): 3.67 % ID/g
- Drug uptake (Adipose tissue [26]): 0.59 % ID/g
- Drug uptake (Liver [27]): 2.05 % ID/g
- Drug uptake (Blood [28]): 2.49 % ID/g
- Drug uptake (Bone [29]): 0.55 % ID/g
- Drug uptake (EMT6 [30]): 0.64 % ID/g
- Drug uptake (Lung [31]): 0.88 % ID/g
- Drug uptake (Heart [32]): 0.55 % ID/g
- Drug uptake (Blood [33]): 0.35 % ID/g
- Drug uptake (Kidney [34]): 0.87 % ID/g
- Drug uptake (Heart [35]): 3.73 % ID/g
- Drug uptake (Liver [36]): 4.14 % ID/g
- Drug uptake (Bone [37]): 0.96 % ID/g
- Drug uptake (Kidney [38]): 29.18 % ID/g
- Drug uptake (Muscle tissue [39]): 1.86 % ID/g
- Drug uptake (Brain [40]): 0.12 % ID/g
- Activity [41]: 50%
- Drug uptake (Bone [42]): 0.45 % ID/g
- Drug uptake (Brain [43]): 0.27 % ID/g
Compound: COc1cc2c(cc1OC)CN(CCCCNC(=O)c1cc(C)ccc1OCC[18F])CC2
